Data taken from ChEMBL document CHEMBL4190388, “Discovery and Optimization of Indolyl-Containing 4-Hydroxy-2-Pyridone Type II DNA Topoisomerase Inhibitors Active against Multidrug Resistant Gram-negative Bacteria” (J Med Chem, 2018).
≈ marks a conversion by molar mass, not a printed value.

What was measured:
[1] = Oral bioavailability in CD1 mouse plasma by LC-MS/MS analysis; format: ADME, organism-based
Acinetobacter baumannii [2] = test: Antibacterial activity against wild type Acinetobacter baumannii ATCC BAA-747 by CLSI M100-S17 protocol based method; format: functional
Escherichia coli [3] = test: Antibacterial activity against fluoroquinolone resistant Escherichia coli SKM18 by CLSI M100-S17 protocol based method; format: functional
Acinetobacter baumannii [4] = test: Antibacterial activity against beta-lactam resistant Acinetobacter baumannii by broth microdilution method; format: functional; conditions: Acinetobacter baumannii; for MIC: read-out: MIC
How it was run: (§1)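 MICs were determined by CLSI broth methods, except that organisms were grown in brain–heart–infusion medium. The panel comprised wild-type and resistant E. coli and A. baumannii strains, including 12 strains whose details are given by reference.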

Acinetobacter baumannii [5] = test: Antibacterial activity against multidrug resistant Acinetobacter baumannii by broth microdilution method; format: functional; conditions: Acinetobacter baumannii; for MIC: read-out: MIC; how it was run: as §1
Acinetobacter baumannii [6] = test: Antibacterial activity against wild type Acinetobacter baumannii by broth microdilution method; format: functional; how it was run: as §1
Acinetobacter baumannii [7] = test: Antibacterial activity against carbapenem resistant Acinetobacter baumannii by broth microdilution method; format: functional; conditions: Acinetobacter baumannii; for MIC: read-out: MIC; how it was run: as §1
Escherichia coli [8] = test: Antibacterial activity against wild type Escherichia coli ATCC 25922 by CLSI M100-S17 protocol based method; format: functional
Mus musculus [9] = test: AUC (0 to 24 hrs) in CD1 mouse plasma at 10 mg/kg, iv by LC-MS/MS analysis; format: ADME, organism-based; design: time < 24 hr, dose 10 mg/kg, route intravenous; conditions: in vivo
How it was run: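 CD-1 mice given a single 10 mg/kg iv dose (n = 3), in either 10% DMSO plus 1% Tween 80 in pH 8.0 phosphate buffer or 20% (2-hydroxypropyl)-β-cyclodextrin in pH 4.0 citrate buffer; plasma exposure measured.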

Escherichia coli [10] = test: Antibacterial activity against beta-lactam resistant Escherichia coli by broth microdilution method; format: functional; conditions: Escherichia coli; for MIC: read-out: MIC; how it was run: as §1
Escherichia coli [11] = test: Antibacterial activity against quinolone resistant Escherichia coli by broth microdilution method; format: functional; conditions: Escherichia coli; for MIC: read-out: MIC; how it was run: as §1
Acinetobacter baumannii [12] = test: Antibacterial activity against aminoglycoside resistant Acinetobacter baumannii by broth microdilution method; format: functional; conditions: Acinetobacter baumannii; for MIC: read-out: MIC; how it was run: as §1
Acinetobacter baumannii [13] = test: Antibacterial activity against quinolone resistant Acinetobacter baumannii by broth microdilution method; format: functional; conditions: Acinetobacter baumannii; for MIC: read-out: MIC; how it was run: as §1
Escherichia coli [14] = test: Antibacterial activity against aminoglycoside resistant Escherichia coli by broth microdilution method; format: functional; conditions: Escherichia coli; for MIC: read-out: MIC; how it was run: as §1
Acinetobacter baumannii [15] = test: Antibacterial activity against fluoroquinolone resistant Acinetobacter baumannii isolate MMX2240 by CLSI M100-S17 protocol based method; format: functional
[16] = Fraction unbound in mouse plasma at 1 uM by equilibrium dialysis method; format: ADME, cell-free
Klebsiella pneumoniae = test: Antibacterial activity against wild type Klebsiella pneumoniae ATCC 35657 by CLSI M100-S17 protocol based method; format: functional
Escherichia coli [17] = test: Antibacterial activity against wild type Escherichia coli ATCC 25922 in presence of HSA by CLSI M100-S17 protocol based method; format: functional
Mus musculus [18] = test: Terminal half life in CD1 mouse plasma at 10 mg/kg, iv by LC-MS/MS analysis; format: ADME, organism-based; conditions: in vivo
Mus musculus [19] = test: Volume of distribution at steady state in CD1 mouse plasma at 10 mg/kg, iv by LC-MS/MS analysis; format: ADME, organism-based; conditions: in vivo
Escherichia coli [20] = test: Antibacterial activity against quinolone resistance Escherichia coli isolate ELZ4251 harboring gyrA/parC mutant by CLSI M100-S17 protocol based method; format: functional
Escherichia coli [21] = test: Antibacterial activity against wild type Escherichia coli by broth microdilution method; format: functional; how it was run: as §1
Escherichia coli [22] = test: Antibacterial activity against multidrug resistant Escherichia coli by broth microdilution method; format: functional; conditions: Escherichia coli; for MIC: read-out: MIC; how it was run: as §1
Escherichia coli [23] = test: Selectivity ratio of MIC for wild type Escherichia coli ATCC 25922 in presence of HSA to MIC for wild type Escherichia coli ATCC 25922; format: functional

Compound | bioavailability [1] | MIC (Acinetobacter baumannii [2]) | MIC (Escherichia coli [3]) | MIC50 (Acinetobacter baumannii [4]) | MIC (Acinetobacter baumannii [4]) | MIC50 (Acinetobacter baumannii [5]) | MIC (Acinetobacter baumannii [5]) | MIC50 (Acinetobacter baumannii [6]) | MIC90 (Acinetobacter baumannii [6]) | MIC50 (Acinetobacter baumannii [7]) | MIC (Acinetobacter baumannii [7]) | MIC (Escherichia coli [8]) | AUC (Mus musculus [9]) | MIC90 (Escherichia coli [10]) | MIC (Acinetobacter baumannii [15]) | Fu [16] | MIC (Klebsiella pneumoniae) | MIC (Escherichia coli [17]) | beta t1/2 (Mus musculus [18]) | Vdss (Mus musculus [19]) | other results
Cn1c(CN2CCCC2)cc2cc3c(cc21)CCCc1c-3[nH]c(=O)c(C(=O)O)c1O | 33% | 0.78 µg/mL (≈ 1.91 µM) | 0.78 µg/mL (≈ 1.91 µM) | 2 µg/mL (≈ 4.91 µM) | 0.12 to 16 µg/mL (≈ 0.295 to 39.3 µM) | 2 µg/mL (≈ 4.91 µM) | 0.12 to 16 µg/mL (≈ 0.295 to 39.3 µM) | 2 µg/mL (≈ 4.91 µM) | 16 µg/mL (≈ 39.3 µM) | 2 µg/mL (≈ 4.91 µM) | 0.12 to 16 µg/mL (≈ 0.295 to 39.3 µM) | 0.78 µg/mL (≈ 1.91 µM) | 4050 ng·h/mL | 0.5 µg/mL (≈ 1.23 µM) | 1.6 µg/mL (≈ 3.93 µM) | 0.11 | 0.78 µg/mL (≈ 1.91 µM) | 6.3 µg/mL | 2.8 h | 8.1 L/kg | MIC90 (Acinetobacter baumannii [4]): 16 µg/mL (≈ 39.3 µM); MIC90 (Acinetobacter baumannii [5]): 16 µg/mL (≈ 39.3 µM); MIC90 (Acinetobacter baumannii [7]): 16 µg/mL (≈ 39.3 µM); MIC (Escherichia coli [10]): 0.12 to 0.5 µg/mL (≈ 0.295 to 1.23 µM); MIC90 (Escherichia coli [11]): 0.5 µg/mL (≈ 1.23 µM); MIC (Escherichia coli [11]): 0.12 to 0.5 µg/mL (≈ 0.295 to 1.23 µM); MIC50 (Acinetobacter baumannii [12]): 2 µg/mL (≈ 4.91 µM); MIC90 (Acinetobacter baumannii [12]): 16 µg/mL (≈ 39.3 µM); MIC (Acinetobacter baumannii [12]): 0.12 to 16 µg/mL (≈ 0.295 to 39.3 µM); MIC50 (Acinetobacter baumannii [13]): 2 µg/mL (≈ 4.91 µM); MIC90 (Acinetobacter baumannii [13]): 16 µg/mL (≈ 39.3 µM); MIC (Acinetobacter baumannii [13]): 0.12 to 16 µg/mL (≈ 0.295 to 39.3 µM); MIC90 (Escherichia coli [14]): 0.5 µg/mL (≈ 1.23 µM); MIC (Escherichia coli [14]): 0.12 to 0.5 µg/mL (≈ 0.295 to 1.23 µM); MIC (Escherichia coli [20]): 1.6 µg/mL (≈ 3.93 µM); MIC90 (Escherichia coli [21]): 0.5 µg/mL (≈ 1.23 µM); MIC90 (Escherichia coli [22]): 0.5 µg/mL (≈ 1.23 µM); MIC (Escherichia coli [22]): 0.12 to 0.5 µg/mL (≈ 0.295 to 1.23 µM)
Cn1c(CNC2(C)CCC2)cc2cc3c(cc21)CCCc1c-3[nH]c(=O)c(C(=O)O)c1O | 65% | 0.5 µg/mL (≈ 1.19 µM) | 1 µg/mL (≈ 2.37 µM) | – | – | – | – | – | – | – | – | 1 µg/mL (≈ 2.37 µM) | 4580 ng·h/mL | – | 1 µg/mL (≈ 2.37 µM) | 0.047 | 1 µg/mL (≈ 2.37 µM) | 7.8 µg/mL | 3.1 h | 7.1 L/kg | Ratio (Escherichia coli [23]): 4 - 16
CN(C)Cc1cc2cc3c(cc2n1C)CCCc1c-3[nH]c(=O)c(C(=O)O)c1O | 42% | 1.6 µg/mL (≈ 4.19 µM) | 0.78 µg/mL (≈ 2.04 µM) | 2 µg/mL (≈ 5.24 µM) | 0.12 to 16 µg/mL (≈ 0.315 to 41.9 µM) | 2 µg/mL (≈ 5.24 µM) | 0.12 to 16 µg/mL (≈ 0.315 to 41.9 µM) | 2 µg/mL (≈ 5.24 µM) | > 16 µg/mL | 2 µg/mL (≈ 5.24 µM) | 0.12 to 16 µg/mL (≈ 0.315 to 41.9 µM) | 0.78 µg/mL (≈ 2.04 µM) | 3520 ng·h/mL | 1 µg/mL (≈ 2.62 µM) | 1.6 µg/mL (≈ 4.19 µM) | 0.1 | 0.78 µg/mL (≈ 2.04 µM) | 12.5 µg/mL | 2.9 h | 11 L/kg | MIC50 (Escherichia coli [10]): 0.5 µg/mL (≈ 1.31 µM); MIC (Escherichia coli [10]): 0.25 to 2 µg/mL (≈ 0.655 to 5.24 µM); MIC50 (Escherichia coli [11]): 0.5 µg/mL (≈ 1.31 µM); MIC90 (Escherichia coli [11]): 1 µg/mL (≈ 2.62 µM); MIC (Escherichia coli [11]): 0.25 to 2 µg/mL (≈ 0.655 to 5.24 µM); Ratio (Escherichia coli [23]): 4 - 16; MIC50 (Acinetobacter baumannii [12]): 2 µg/mL (≈ 5.24 µM); MIC (Acinetobacter baumannii [12]): 0.12 to 16 µg/mL (≈ 0.315 to 41.9 µM); MIC50 (Acinetobacter baumannii [13]): 2 µg/mL (≈ 5.24 µM); MIC (Acinetobacter baumannii [13]): 0.12 to 16 µg/mL (≈ 0.315 to 41.9 µM); MIC50 (Escherichia coli [14]): 0.5 µg/mL (≈ 1.31 µM); MIC90 (Escherichia coli [14]): 1 µg/mL (≈ 2.62 µM); MIC (Escherichia coli [14]): 0.25 to 2 µg/mL (≈ 0.655 to 5.24 µM); MIC (Escherichia coli [20]): 1.6 µg/mL (≈ 4.19 µM); MIC50 (Escherichia coli [21]): 0.5 µg/mL (≈ 1.31 µM); MIC90 (Escherichia coli [21]): 1 µg/mL (≈ 2.62 µM); MIC50 (Escherichia coli [22]): 0.5 µg/mL (≈ 1.31 µM); MIC90 (Escherichia coli [22]): 1 µg/mL (≈ 2.62 µM); MIC (Escherichia coli [22]): 0.25 to 2 µg/mL (≈ 0.655 to 5.24 µM)
